Key:
Rat [1] = experiment: concentration in plasma after dosing; settings: 0.2 h; dosed: 2-Methyltetrahydrofuran; 40 mg/kg; iv; Male; Harlan Sprague Dawley
Rat [2] = experiment: concentration in plasma after dosing; settings: 2 h; dosed: 2-Methyltetrahydrofuran; 40 mg/kg; iv; Male; Harlan Sprague Dawley
Rat [3] = experiment: concentration in brain after dosing; settings: 0.5 h; dosed: 2-Methyltetrahydrofuran; 40 mg/kg; iv; Female; Harlan Sprague Dawley
Rat [4] = experiment: concentration in plasma after dosing; settings: 0.2 h; dosed: 2-Methyltetrahydrofuran; 40 mg/kg; iv; Male; Harlan Sprague Dawley; remark: listed apart in the source
Rat [5] = experiment: concentration in brain after dosing; settings: 0.75 h; dosed: 2-Methyltetrahydrofuran; 40 mg/kg; iv; Male; Harlan Sprague Dawley
Rat [6] = experiment: concentration in brain after dosing; settings: 12 h; dosed: Fluorotelomer alcohol 8+2; 24 mg/kg; oral; Male; Harlan Sprague Dawley
Rat [7] = experiment: concentration in liver after dosing; settings: 1 h; dosed: Fluorotelomer alcohol 8+2; 24 mg/kg; oral; Male; Harlan Sprague Dawley
Rat [8] = experiment: concentration in kidney after dosing; settings: 1 h; dosed: Fluorotelomer alcohol 8+2; 24 mg/kg; oral; Male; Harlan Sprague Dawley
Rat [9] = experiment: concentration in kidney after dosing; settings: 6 h; dosed: Fluorotelomer alcohol 8+2; 24 mg/kg; oral; Male; Harlan Sprague Dawley
Rat [10] = experiment: concentration in kidney after dosing; settings: 1 h; dosed: Fluorotelomer alcohol 8+2; 24 mg/kg; oral; Male; Harlan Sprague Dawley; remark: listed apart in the source
Rat [11] = experiment: concentration in liver after dosing; settings: 12 h; dosed: Fluorotelomer alcohol 8+2; 24 mg/kg; oral; Male; Harlan Sprague Dawley
Rat [12] = experiment: concentration in plasma after dosing; settings: dosed: 678-39-7, 12 mg/kg, iv, Male, F344
Rat [13] = experiment: concentration in plasma after dosing; settings: 1 h; dosed: Perfluorohexanoic Acid; 40 mg/kg; iv; Female; Harlan Sprague-Dawley
Rat [14] = experiment: concentration in plasma after dosing; settings: 1.5 h; dosed: Perfluorohexanoic Acid; 40 mg/kg; iv; Male; F344
Rat [15] = experiment: concentration in plasma after dosing; settings: 5 min; dosed: Perfluorohexanoic Acid; 40 mg/kg; iv; Male; F344
Rat [16] = experiment: concentration in plasma after dosing; settings: 5 min; dosed: Perfluorohexanoic Acid; 40 mg/kg; iv; Male; F344; remark: listed apart in the source
Rat [17] = experiment: concentration in brain after dosing; settings: 6 h; dosed: Perfluorohexanoic Acid; 80 mg/kg; oral; Male; Harlan Sprague Dawley
human = experiment: concentration in expired air after dosing; settings: dosed: trichloroethylene, 100 ppm, inhalation, duration: 4 hr, person
In short: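 Concentration-versus-time or amount-versus-time points were compiled from published in vivo toxicokinetic studies and from two structured collections. The studies were found by PubMed searching, classifier screening and manual review. Points were mostly digitised from plot screenshots with WebPlotDigitizer, otherwise copied from tables, and kept in the reported units. Dose, route, subject details and medium were curated by hand from each paper, and sampling and analytical methods follow each source and were often unreported.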

Rat [18] = experiment: concentration in kidney after dosing; settings: 1848 h; dosed: Perfluorooctane Sulfonate; 2 mg/kg; oral; Female; Harlan Sprague Dawley
Rat [19] = experiment: concentration in liver after dosing; settings: 1848 h; dosed: Perfluorooctane Sulfonate; 20 mg/kg; oral; Female; F344
Rat [20] = experiment: concentration in liver after dosing; settings: 1848 h; dosed: Perfluorooctane Sulfonate; 20 mg/kg; oral; Male; Harlan Sprague Dawley
Rat [21] = experiment: concentration in liver after dosing; settings: 864 h; dosed: Perfluorooctane Sulfonate; 2 mg/kg; oral; Female; Harlan Sprague Dawley
Rat [22] = experiment: concentration in kidney after dosing; settings: 24 h; dosed: Perfluorooctane Sulfonate; 20 mg/kg; oral; Male; Harlan Sprague Dawley
Rat [23] = experiment: concentration in kidney after dosing; settings: 6 h; dosed: Perfluorooctane Sulfonate; 2 mg/kg; oral; Female; Harlan Sprague Dawley
Rat [24] = experiment: concentration in plasma after dosing; settings: 864 h; dosed: Perfluorooctane Sulfonate; 2 mg/kg; oral; Female; Harlan Sprague Dawley
Rat [25] = experiment: concentration in liver after dosing; settings: 24 h; dosed: Perfluorooctane Sulfonate; 20 mg/kg; oral; Male; Harlan Sprague Dawley
Rat [26] = experiment: concentration in plasma after dosing; settings: 3360 h; dosed: Perfluorooctane Sulfonate; 2 mg/kg; oral; Female; Harlan Sprague Dawley
Rat [27] = experiment: concentration in brain after dosing; settings: 1848 h; dosed: Perfluorooctane Sulfonate; 20 mg/kg; oral; Male; Harlan Sprague Dawley
Rat [28] = experiment: concentration in liver after dosing; settings: 24 h; dosed: Perfluorooctane Sulfonate; 20 mg/kg; oral; Female; F344
Rat [29] = experiment: concentration in kidney after dosing; settings: 6 h; dosed: Perfluorooctane Sulfonate; 20 mg/kg; oral; Female; F344
Rat [30] = experiment: concentration in plasma after dosing; settings: 24 h; dosed: Gemfibrozil; 100 mg/kg; oral; Male; Sprague-Dawley
Rat [31] = experiment: concentration in plasma after dosing; settings: 6 h; dosed: Gemfibrozil; 50 mg/kg; oral; Male; Sprague-Dawley
Rat [32] = experiment: concentration in plasma after dosing; settings: 0.25 h; dosed: Gemfibrozil; 4.29 mg/kg; oral; Male; Sprague-Dawley
Rat [33] = experiment: concentration in plasma after dosing; settings: 24 h; dosed: Gemfibrozil; 100 mg/kg; oral; Male; Sprague-Dawley; remark: listed apart in the source
Rat [34] = experiment: concentration in plasma after dosing; settings: 18 h; dosed: Gemfibrozil; 50 mg/kg; oral; Male; Sprague-Dawley
Rat [35] = experiment: concentration in plasma after dosing; settings: 5 min; dosed: Gemfibrozil; 4.29 mg/kg; oral; Male; Sprague-Dawley
Rat [36] = experiment: concentration in plasma after dosing; settings: 2 h; dosed: Gemfibrozil; 4.29 mg/kg; oral; Male; Sprague-Dawley
Rat [37] = experiment: concentration in plasma after dosing; settings: 18 h; dosed: Gemfibrozil; 4.29 mg/kg; oral; Male; Sprague-Dawley
Rat [38] = experiment: concentration in plasma after dosing; settings: 10 min; dosed: Gemfibrozil; 4.29 mg/kg; oral; Male; Sprague-Dawley

CC1CCCO1 (stereo not given) [2-Methyltetrahydrofuran]
Settings	concentration in brain [ng/mL]	concentration in plasma [ng/mL]
Rat [1]	–	35700
Rat [2]	–	12100
Rat [3]	13800	–
Rat [4]	–	37000
Rat [5]	11400	–

O=C(O)CCC(F)(F)C(F)(F)C(F)(F)C(F)(F)C(F)(F)C(F)(F)C(F)(F)F [Fluorotelomer acid 7+3]
Settings	concentration in brain [ng/g]	concentration in kidney [ng/g]	concentration in liver [ng/g]
Rat [6]	129	–	–
Rat [7]	–	–	693
Rat [8]	–	568	–
Rat [9]	–	1250	–
Rat [10]	–	310	–
Rat [11]	–	–	1580

Rat [12]
Settings	concentration in plasma [ng/mL]
1 h	502
6 h	706

O=C(O)C(F)(F)C(F)(F)C(F)(F)C(F)(F)C(F)(F)F [Perfluorohexanoic Acid]
Settings	concentration in brain [ng/g]	concentration in plasma [ng/mL]
Rat [13]	–	98.9
Rat [14]	–	336
Rat [15]	–	18600
Rat [16]	–	540
Rat [17]	694	–

ClC=C(Cl)Cl [trichloroethylene]
human
Settings	concentration in expired air [ppm]
0.2505 h	6.43
0.4903 h	4.4
1.01 h	2.66
2.009 h	1.42
4.008 h	1.29
5.993 h	1.15
8.005 h	0.514
10.04 h	0.377
11.99 h	0.34
13.99 h	0.738
86 s	24.7

O=S(=O)([O-])C(F)(F)C(F)(F)C(F)(F)C(F)(F)C(F)(F)C(F)(F)C(F)(F)C(F)(F)F [Perfluorooctane Sulfonate]
Settings	concentration in brain [ng/g]	concentration in kidney [ng/g]	concentration in liver [ng/g]	concentration in plasma [ng/mL]
Rat [18]	–	860	–	–
Rat [19]	–	–	55400	–
Rat [20]	–	–	37900	–
Rat [21]	–	–	11100	–
Rat [22]	–	67900	–	–
Rat [23]	–	4220	–	–
Rat [24]	–	–	–	1480
Rat [25]	–	–	164000	–
Rat [26]	–	–	–	144
Rat [27]	1320	–	–	–
Rat [28]	–	–	160000	–
Rat [29]	–	152000	–	–

Cc1ccc(C)c(OCCCC(C)(C)C(=O)O)c1 [Gemfibrozil]
Settings	concentration in plasma [ng/mL]
Rat [30]	1050
Rat [31]	2930
Rat [32]	509
Rat [33]	761
Rat [34]	1100
Rat [35]	485
Rat [36]	74.1
Rat [37]	287
Rat [38]	657
